According to ChEMBL document CHEMBL1153389, “Identification of novel antibacterial peptides by chemoinformatics and machine learning” (2009):

How the values were obtained:
Type in all cases: functional
Pseudomonas aeruginosa [1] = assay: Antimicrobial activity against Pseudomonas aeruginosa H103 after overnight incubation by broth microdilution method
How it was run: (§1)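 Modified broth microdilution. Peptides are serially diluted in 0.01% acetic acid with 0.2% BSA at 10-fold the final concentration, then added to MH medium in polypropylene plates. Bacteria from an overnight culture are added to a final (2-7) × 10^5 CFU/mL. Plates are incubated overnight at 37 °C. MIC is the lowest concentration with no visible growth.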

Pseudomonas aeruginosa [2] = assay: Antimicrobial activity against Pseudomonas aeruginosa H1001 expressing luciferase gene assessed as ratio antimicrobial IC50 for drug to Bac2A peptide by luminescence assay
How it was run: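 Peptides are made by SPOT synthesis on cellulose, cleaved, and the spots placed in plate wells. Overnight P. aeruginosa H1001 (fliC::luxCDABE) is diluted 1:500 in 100 mM Tris-HCl pH 7.3 with 20 mM glucose and added to the wells. After 30 min, serial dilutions (8 rows) are made. Luminescence is read at 4 h. IC50 is taken from a sigmoid fit and expressed relative to Bac2A run in the same series.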

Pseudomonas aeruginosa [3] = assay: Antimicrobial activity against multidrug-resistant Pseudomonas aeruginosa Brazil 9 isolate after overnight incubation by broth microdilution method
How it was run: (§2)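 Modified broth microdilution in polypropylene 96-well plates with Mueller-Hinton (MH) medium. Bulk-synthesized peptides were serially diluted at 10-fold final strength in 0.01% acetic acid with 0.2% BSA, then added 1:10 to MH. Inoculum came from an overnight culture at a final (2-7) × 10^5 CFU/mL. Plates were incubated overnight at 37 °C. MIC was the lowest concentration with no visible growth.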

Pseudomonas aeruginosa [4] = assay: Antimicrobial activity against multidrug-resistant Pseudomonas aeruginosa Brazil 198 isolate after overnight incubation by broth microdilution method; how it was run: as §2
Pseudomonas aeruginosa [5] = assay: Antimicrobial activity against multidrug-resistant Pseudomonas aeruginosa Brazil 213 isolate after overnight incubation by broth microdilution method; how it was run: as §2
Pseudomonas aeruginosa [6] = assay: Antimicrobial activity against Pseudomonas aeruginosa LES400 after overnight incubation by broth microdilution method; how it was run: as §2
Pseudomonas aeruginosa [7] = assay: Antimicrobial activity against Pseudomonas aeruginosa H1030 after overnight incubation by broth microdilution method; how it was run: as §2
Pseudomonas aeruginosa [8] = assay: Antimicrobial activity against Pseudomonas aeruginosa H1027 after overnight incubation by broth microdilution method; how it was run: as §1
[9] = system: Stenotrophomonas maltophilia; assay: Antimicrobial activity against Pseudomonas maltophilia ATCC 13637 after overnight incubation by broth microdilution method; how it was run: as §1
Enterobacter cloacae = assay: Antimicrobial activity against class C chromosomal beta lactamase expressing Enterobacter cloacae 218R after overnight incubation by broth microdilution method; how it was run: as §1
Escherichia coli [10] = assay: Antimicrobial activity against extended-spectrum beta-lactamase producing Escherichia coli 63103 after overnight incubation by broth microdilution method; how it was run: as §1
Escherichia coli [11] = assay: Antimicrobial activity against extended-spectrum beta-lactamase producing Escherichia coli 64771 after overnight incubation by broth microdilution method; how it was run: as §1
Klebsiella pneumoniae [12] = assay: Antimicrobial activity against extended-spectrum beta-lactamase-resistant Klebsiella pneumoniae 61962 after overnight incubation by broth microdilution method; how it was run: as §2
Klebsiella pneumoniae [13] = assay: Antimicrobial activity against extended-spectrum beta-lactamase-resistant Klebsiella pneumoniae 63575 after overnight incubation by broth microdilution method; how it was run: as §2
Staphylococcus aureus [14] = assay: Antimicrobial activity against Staphylococcus aureus ATCC 25923 after overnight incubation by broth microdilution method; how it was run: as §2
Staphylococcus aureus [15] = assay: Antimicrobial activity against methicillin-resistant Staphylococcus aureus C623 after overnight incubation by broth microdilution method; how it was run: as §2
Enterococcus faecalis [16] = assay: Antimicrobial activity against Enterococcus faecalis ATCC 29212 after overnight incubation by broth microdilution method; how it was run: as §1
Enterococcus faecalis [17] = assay: Antimicrobial activity against vancomycin-resistant Enterococcus faecalis w6190(VanA) isolate after overnight incubation by broth microdilution method; how it was run: as §2
Enterococcus faecalis [18] = assay: Antimicrobial activity against vancomycin-resistant Enterococcus faecalis f43559 (VanB) isolate after overnight incubation by broth microdilution method; how it was run: as §2
Enterococcus faecium [19] = assay: Antimicrobial activity against vancomycin-resistant Enterococcus faecium mic80(VanA) isolate after overnight incubation by broth microdilution method; how it was run: as §2
Enterococcus faecium [20] = assay: Antimicrobial activity against vancomycin-resistant Enterococcus faecium t62764(VanB) isolate after overnight incubation by broth microdilution method; how it was run: as §2

Substance | MIC (Pseudomonas aeruginosa [1]) | Ratio IC50 (Pseudomonas aeruginosa [2]) | MIC (Pseudomonas aeruginosa [3]) | MIC (Pseudomonas aeruginosa [4]) | MIC (Pseudomonas aeruginosa [5]) | MIC (Pseudomonas aeruginosa [6]) | MIC (Pseudomonas aeruginosa [7]) | MIC (Pseudomonas aeruginosa [8]) | MIC [9] | MIC (Enterobacter cloacae) | MIC (Escherichia coli [10]) | MIC (Escherichia coli [11]) | MIC (Klebsiella pneumoniae [12]) | MIC (Klebsiella pneumoniae [13]) | MIC (Staphylococcus aureus [14]) | MIC (Staphylococcus aureus [15]) | MIC (Enterococcus faecalis [16]) | MIC (Enterococcus faecalis [17]) | MIC (Enterococcus faecalis [18]) | MIC (Enterococcus faecium [19]) | other results
H-RKWIWRWFL-OH | 6.1 µM | 0.15 | 12 µM | 3.1 µM | 6.1 µM | 6.1 µM | 3.1 µM | 1.5 µM | 1.5 µM | 3 µM | 1.5 µM | 1.5 µM | 3.1 µM | 3.1 µM | 3.1 µM | 3.1 µM | 6.1 µM | 24 µM | 24 µM | 3.1 µM | MIC (Enterococcus faecium [20]): 3.1 µM
H-IWWKWRRWV-OH | 6 µM | 0.29 | 48 µM | 12 µM | 48 µM | 12 µM | 48 µM | 6 µM | 1.5 µM | 6 µM | 24 µM | 6 µM | 96 µM | 12 µM | 3 µM | 3 µM | 24 µM | 48 µM | 48 µM | 6 µM | MIC (Enterococcus faecium [20]): 3 µM
H-KWKIFRRWW-OH | 12 µM | 0.16 | 24 µM | 24 µM | 48 µM | 12 µM | 48 µM | 3.1 µM | 1.5 µM | 6 µM | 24 µM | 12 µM | 194 µM | 97 µM | 3.1 µM | 3.1 µM | 24 µM | 97 µM | 97 µM | 24 µM | MIC (Enterococcus faecium [20]): 6.1 µM
H-WKKWWKRRW-OH | 23 µM | 0.19 | 46 µM | 46 µM | 93 µM | 46 µM | 46 µM | 5.8 µM | 1.4 µM | 23 µM | 23 µM | 2.9 µM | 186 µM | 46 µM | 1.4 µM | 2.9 µM | 93 µM | > 186 µM | > 186 µM | 12 µM | MIC (Enterococcus faecium [20]): 5.8 µM
H-RWRRWKWWL-OH | 2.9 µM | 0.08 | 12 µM | 12 µM | 23 µM | 5.8 µM | 12 µM | 0.3 µM | 0.7 µM | 5.8 µM | 5.7 µM | 2.9 µM | 46 µM | 11 µM | 2.9 µM | 2.9 µM | 23 µM | 92 µM | 92 µM | 5.7 µM | MIC (Enterococcus faecium [20]): 1.4 µM
H-RKRLKWWIY-OH | 25 µM | 0.18 | 50 µM | 50 µM | 50 µM | 50 µM | 50 µM | 6.3 µM | 3.2 µM | 13 µM | 6.3 µM | 6.3 µM | > 202 µM | 50 µM | 6.3 µM | 6.3 µM | 50 µM | > 202 µM | 202 µM | 13 µM | MIC (Enterococcus faecium [20]): 3.2 µM
H-WRWWKIWKR-OH | 5.9 µM | 0.14 | 24 µM | 24 µM | 47 µM | 12 µM | 47 µM | 1.5 µM | 0.8 µM | 12 µM | 5.9 µM | 5.9 µM | 94 µM | 24 µM | 3 µM | 3 µM | 24 µM | 94 µM | 94 µM | 5.9 µM | MIC (Enterococcus faecium [20]): 1.5 µM
H-WKRWWKKWR-OH | 23 µM | 0.2 | 46 µM | 46 µM | 93 µM | 23 µM | 46 µM | 5.8 µM | 1.4 µM | 93 µM | 23 µM | 2.9 µM | 186 µM | 46 µM | 5.8 µM | 5.8 µM | 93 µM | > 186 µM | > 186 µM | 23 µM | MIC (Enterococcus faecium [20]): 5.8 µM
